High-throughput results: PubChem BioAssay, several laboratories
DTT redox prof = compounds producing H2O2 with reducing agent – biochemical, NIH compound library profiling, artefact control for MLSCN library redox annotation, primary screen; AID 878, 2007; 0.03% of 200,000 active; DTT-dependent redox cycling H2O2, phenol red/HRP absorbance; 100% = 100 µM peroxide control, 0% = buffer; activation, % at 10 µM;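 active = activation of at least 50% relative to the plate's high and low controls in the primary single-dose screen; inactive = activation below 50%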;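 note: compound incubated with DTT at 0.8 mM final as the reducing agent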
Lipid droplet = inhibitors of hepatocyte lipid droplet formation, primary screen, imaging, high-throughput imaging, BODIPY stain; AML12 mouse hepatocytes, oleate lipid droplets; inhibition, % at 6.5 µM; 0.4% of 240,000 active; AID 1656, 2009;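 active = lipid droplet intensity inhibited by at least 50%, with more than 500 cells counted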
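Material – AML12 mouse liver cells · Also added – oleate loading, 100 µM · Compound dosing – 6.5 µM single-point dosing · Times – overnight treatment with compound plus oleate · Measured by – fluorescence imaging, 20x objective, two fields per well · Read-out – percent inhibition of filter-corrected integrated lipid droplet intensity per well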
T cruzi inh = inhibitors of intracellular T. cruzi growth, primary screen, luminescence, NIH3T3 host cells | inhibition, % (test concentration not listed) | T. cruzi beta-gal in NIH3T3, 90 h | 1.4% of 300,000 active | AID 1885, 2009;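 active = mean inhibition across valid replicates above about 55%, limit read from the data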;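 note: signal also drops with host cell toxicity which is not excluded here; higher percent means less beta-gal luminescence so fewer parasites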
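Read-out: Parasite load inhibition, % | Test system: Mouse NIH/3T3 fibroblasts infected with β-gal-expressing T. cruzi Tulahuen C4 | Amount: 5,000 cells/well | Medium: DMEM, 2% fetal bovine serum | Signal: GalScreen β-gal luminescence, detergent lysis, 60 min | Timing: 3 h attach, ≥90 h co-culture | Also added: Tulahuen C4 trypomastigotes, 5000/well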
MPTP block = mitochondrial permeability transition pore inhibitors, primary screen, biochemical, isolated mouse mitochondria, absorbance. Ca2+ swelling absorbance, 30 min. inhibition, % at 10 µM. 1.4% of 360,000 active;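 active = inhibition of 50% or more, scaled per plate between neutral and stimulator controls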
Lmaj promast = Leishmania major promastigote growth inhibition, primary screen; Leishmania major promastigotes, resazurin fluorescence viability; inhibition, % at 10 µM; 9% of 200,000 active; in the data active = inhibition above about 50%;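 note: promastigotes grown with compound for 44 hours at 28 °C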
Rh123 counter = fluorescence retest of MPTP screen hits in isolated mitochondria, single concentration; shares compounds with MPTP block; membrane potential, Rhodamine 123 fluorescence; inhibition, % at 10 µM; 78% of 5,000 active; AID 624504, 2012; in the data active = inhibition above about 22%
MPTP swell DR = mitochondrial permeability transition pore inhibitors, dose response, biochemical, absorbance, uHTS hits; shares compounds with MPTP block; isolated mitochondria swelling; IC50, µM; 58% of 780 active; AID 651561, 2012; in the data active = IC50 below about 20 µM
MPTP counter DR = fluorescent counter-screen in isolated mitochondria, dose response, counter-screen for MPTP inhibitor project, biochemical, fluorescence, uHTS hits; isolated mitochondria counterscreen, fluorescence read-out; shares compounds with MPTP block; IC50, µM; 49% of 780 active; in the data active = IC50 below about 80 µM
Each line names hits and unclear results; the compound was inactive in the other large screens (follow-up assays come after a bar, where shown). Many of the other results were omitted from the sample, so hits are more common in it than they were.

CCOC(=O)C1=C(C)NC(SCC(N)=O)=C(C#N)C1c1cccs1 (stereo not drawn)	none (no result: Lipid droplet)
O=C(OCc1ccccc1)N1CCC2CC1c1cc(N3CCN(S(=O)(=O)c4cccc5ccccc45)CC3)ccc12 (stereo not drawn)	none (no result: DTT redox prof, Lipid droplet, T cruzi inh, Lmaj promast)
Cc1cccc(C(=O)NC(=S)NNC(=O)c2ccccc2Cl)c1	MPTP block 85 | Rh123 counter inactive
Cc1cc(OCC(O)CN2CCCC2)ccc1C(C)C (stereo not drawn)	none (no result: DTT redox prof, Lmaj promast)
COc1ccc(CC(=O)Nc2cccc(-c3csc(C)n3)c2)cc1	MPTP block 104 | Rh123 counter inactive | MPTP swell DR inactive | MPTP counter DR inactive
O=C(Nc1ccc(S(=O)(=O)N2CCN(Cc3ccccc3)CC2)cc1)c1cnccn1	MPTP block 73 (no result: Lipid droplet) | Rh123 counter 42
OC(COc1ccc(Cl)cc1)CN1CCN(c2ccccc2)CC1 (stereo not drawn)	none (no result: DTT redox prof, Lmaj promast)
CC1CCCC(NC(=S)Nc2cccc(S(=O)(=O)N(C)C)c2)C1C (stereo not drawn)	MPTP block 73 | Rh123 counter 92
O=C(CSc1nc2ccccc2s1)NNC(=S)Nc1ccc(Br)cc1	MPTP block 82 (no result: Lipid droplet) | Rh123 counter 83
CN(Cc1ccc(F)cc1)S(=O)(=O)c1nnc(NC(=O)c2ccccc2)s1	MPTP block 51 (no result: DTT redox prof, Lmaj promast) | Rh123 counter 86
CCCCCCn1c(NCC)nc2c1c(=O)n(C)c(=O)n2C	MPTP block 56 (no result: Lipid droplet) | Rh123 counter 86
Cn1ncc2c(N3CCN(c4ccc(Cl)c(Cl)c4)CC3)ncnc21	MPTP block 88 | Rh123 counter 99
CC(C)n1cc(CN2CCC(C(=O)Nc3ccc(Oc4ccccc4F)cc3)CC2)cn1	MPTP block 83 (no result: DTT redox prof, Lmaj promast) | Rh123 counter inactive | MPTP swell DR 4.6 | MPTP counter DR 26
Cc1nc(N2CCC(C)CC2)c2c(C)c(C(=O)Nc3cccc(C(F)(F)F)c3)sc2n1	MPTP block 84 | Rh123 counter inactive | MPTP swell DR inactive | MPTP counter DR 7.7
CC1=C(C(=O)N(C(C)C)C(C)C)CC(CC(=O)NC2CCCC2)C(=O)N1Cc1ccc(F)cc1 (stereo not drawn)	none (no result: DTT redox prof, Lipid droplet, T cruzi inh, Lmaj promast)
N#CC(C#N)=C1NC2(CCCCC2)Cc2ccccc21	none (no result: DTT redox prof, Lmaj promast)
O=C1c2cccc3cccc(c23)C(=O)N1CC1CCN(CC(O)COc2ccc3ccccc3c2)CC1 (stereo not drawn)	T cruzi inh 66, MPTP block 89 (no result: DTT redox prof, Lipid droplet, Lmaj promast) | Rh123 counter 99
Cc1ccc(/C=N/N2CCN(c3ccccc3)CC2)cc1	none
CCCCNS(=O)(=O)c1ccc(NC(=O)C(Sc2ccccc2)c2ccccc2)cc1 (stereo not drawn)	MPTP block 76.5, Lmaj promast 78.6 | Rh123 counter 67.8
Cc1ccc2oc(=O)c(/C=C(\O)C(C)(C)C)nc2c1	none
CC(=O)Nc1ccc(S(=O)(=O)NCC(=O)NC(C)c2ccc(S(N)(=O)=O)cc2)cc1 (stereo not drawn)	none (no result: DTT redox prof, Lmaj promast)
Clc1ccc(-c2nnc(CSc3nnc(-c4cccs4)n3Cc3ccccc3)o2)cc1	MPTP block 92 | Rh123 counter 89
Cc1nccn1CCCNCc1c(C(=O)N2CCCCCCC2)nc2ccc(Cl)cn12	none
CC(=O)Nc1ccc(NC(=O)C(C)OC(=O)C2CCN(S(=O)(=O)c3cccs3)CC2)cc1 (stereo not drawn)	none (no result: DTT redox prof, Lmaj promast)
COc1ccc(NC(=S)N(CCN(C)C)Cc2cccs2)cc1	none
COc1ccc(/C=N/OC(=O)c2ccc(Cl)cc2)c(Cl)c1OC	none (no result: DTT redox prof, Lmaj promast)
Cc1cc([N+](=O)[O-])ccc1NC(=O)Nc1ccc(F)cc1F	T cruzi inh 55, MPTP block 98, Lmaj promast 67 | Rh123 counter 78
O=C(c1ccc2c3c(cccc13)CC2)C1CCCN(C(=O)c2cccnc2)C1 (stereo not drawn)	none
COc1ccc(CN(C)S(=O)(=O)c2nnc(NC(=O)c3cccc(F)c3)s2)cc1	MPTP block 54 (no result: DTT redox prof, Lmaj promast) | Rh123 counter 81
CCn1c2ccccc2c2n[nH]c(=S)nc21	none (no result: DTT redox prof, Lmaj promast)
CCCCCN(C(=O)CCC(=O)OC(C)C(=O)c1ccccc1)c1c(N)n(CCCC)c(=O)[nH]c1=O (stereo not drawn)	none (no result: DTT redox prof, Lipid droplet, Lmaj promast)
CCCc1c(NC(=O)Nc2ccc(Cl)cc2Cl)cnn1-c1ccccc1	MPTP block 83 (no result: DTT redox prof, Lmaj promast) | Rh123 counter 76
Cn1c(SC(C(=O)Nc2ccc(F)cc2)c2ccccc2)nc2ccccc21 (stereo not drawn)	MPTP block 64 | Rh123 counter 66
COc1ccc(-c2nc3ccc(C(=O)NCCCN4CCOCC4)cc3nc2-c2ccc(OC)cc2)cc1	MPTP block 84 (no result: DTT redox prof, Lmaj promast) | Rh123 counter inactive | MPTP swell DR 4.9 | MPTP counter DR inactive
CCc1nnc(NC(=O)COc2ccc(N(C)S(=O)(=O)c3ccc(C)cc3)cc2)s1	none
Cc1nn(C)c(C)c1/C=N/NC(=O)c1csc2ccccc12	none (no result: MPTP block)
COc1ccc(NC(=O)c2cc3c([nH]c4ccccc43)c(C)n2)cc1	none
CCN(CCO)CC1CCCC2CCCCC21 (stereo not drawn)	none (no result: DTT redox prof, Lipid droplet, T cruzi inh, Lmaj promast)
CC(C)c1cc(Cn2c3ccccc3c(=O)n2C(C)Cn2cc(CCc3ccccc3)nn2)on1 (stereo not drawn)	none (no result: DTT redox prof, Lipid droplet, T cruzi inh, Lmaj promast)
CC1Cc2ccccc2N1C(=O)COc1ccc2c(c1)OCO2 (stereo not drawn)	none
Cc1ccc(OCC(O)CNCc2ccc(F)cc2)cc1 (stereo not drawn)	T cruzi inh 56, MPTP block 85 (no result: DTT redox prof, Lmaj promast) | Rh123 counter inactive | MPTP swell DR 9.2 | MPTP counter DR inactive
Cc1cc(C)cc(NC(=S)Nc2ccc(Cl)c(Cl)c2)c1	MPTP block 103 | Rh123 counter 89
COc1ccc(C)cc1N(CC(=O)Nc1ccc(S(=O)(=O)N2CCCC2)cc1)S(C)(=O)=O	none (no result: DTT redox prof, Lmaj promast)
CN(c1ccccc1)S(=O)(=O)c1cccc(NC(=O)Nc2ccc(Cl)cc2C#N)c1	MPTP block 71 | Rh123 counter 86
CC(C)CCNC(=O)CN(C(=O)CCC(=O)Nc1nccs1)C1CCCCC1	none (no result: DTT redox prof, Lmaj promast)
CC1CCN(CCNC(=O)c2ccc3c(=O)n(Cc4ccc(Cl)cc4)c(=S)[nH]c3c2)CC1	MPTP block 90 (no result: DTT redox prof, Lmaj promast) | Rh123 counter inactive
Cc1ccc(C(=O)N(CC(=O)Nc2ccc(Cl)c(Cl)c2)Cc2ccco2)cc1	MPTP block 53 | Rh123 counter 71
CCNC(=S)NC1CC2CCC(C1)N2Cc1ccccc1 (stereo not drawn)	none (no result: Lipid droplet)
Cc1ccc(NC(=O)CSCC(=O)N2CCN(c3cccc(C(F)(F)F)c3)CC2)cc1	none (no result: DTT redox prof, Lipid droplet, Lmaj promast)
O=C(Cc1ccc(-n2c(=O)c3ccccc3n(Cc3ccc(F)cc3)c2=O)cc1)NCC1CCCO1 (stereo not drawn)	none
COc1ccc(CC(=O)NC(C)c2ccc(S(N)(=O)=O)cc2)cc1S(=O)(=O)N1CCOCC1 (stereo not drawn)	none (no result: DTT redox prof, Lmaj promast)
Oc1c(Cl)cc(Cl)cc1CNc1nc2ccccc2[nH]1	MPTP block 72 (no result: DTT redox prof, Lmaj promast) | Rh123 counter 77
O=C(N/N=C/c1ccccc1Cl)c1[nH]c2ccc(Br)cc2c1-c1ccccc1	Lipid droplet inconclusive, MPTP block 82 | Rh123 counter 88
COc1ccc(C2=NOC(Cn3nc(-c4ccccc4C)cc3C(=O)O)C2)cc1 (stereo not drawn)	none (no result: DTT redox prof, Lipid droplet, T cruzi inh, Lmaj promast)
CC(=O)NNC(=S)NC(=O)c1ccc(C)cc1	none
